Measurements taken from ChEMBL document CHEMBL1156002, “Synthesis, Raman, FT-IR, NMR spectroscopic characterization, antimicrobial activity, cytotoxicity and DNA binding of new mixed aza-oxo-thia macrocyclic compounds” (2009).
Values after ≈ are worked out from the molar mass of the structure shown. Active and inactive are the calls of the source. The rule behind the calls is not given here.

Tests used:
A549 [1] = test: Cytotoxicity against human A549 cells assessed as cell viability at 1 uM after 48 hrs by MTT assay; type: functional; conditions: A549, 48 h, read-out: Activity
Outline: (§1)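 Cells were seeded at 3.10³–5.10³ per well in RPMI 1640 with 10% FBS, 4 mM L-glutamine and penicillin/streptomycin, then held 24 h at 37 °C under 5% CO₂. Ligands (DMSO, final 0.5% v/v) were added at 0.1–100 for 24 or 48 h. MTT was added for 4 h and dissolved in 50% DMF/5% SDS. A570 was read, and cytotoxicity was calculated as 100×(OD treated/OD untreated).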

Rhodotorula mucilaginosa [2] = test: Antifungal activity against Rhodotorula rubra DSM 70403 after 72 hrs by agar disk diffusion assay; type: functional
Outline: (§2)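 Sterile 6 mm paper discs were loaded with ligand solution freshly prepared in DMSO and placed on inoculated agar. The inoculum came from broth cultures: bacteria in Nutrient Broth at 30 °C for 24 h, yeasts in Malt Extract Broth for 48 h. Plates were incubated at 35 °C for 24 h (bacteria) or 25 °C for 72 h (yeasts). A DMSO solvent control and a reference antibiotic disc were included on each plate.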

Debaryomyces hansenii [3] = test: Antifungal activity against Debaryomyces hansenii DSM 70238 after 72 hrs by agar disk diffusion assay; type: functional; outline: as §2
Micrococcus luteus [4] = test: Antibacterial activity against Micrococcus luteus La 2971 after 24 hrs by broth micro dilution method; type: functional; conditions: La 2971, 24 h
Micrococcus luteus [5] = test: Antibacterial activity against Micrococcus luteus La 2971 after 24 hrs by agar disk diffusion assay; type: functional
Outline: (§3)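 Disk diffusion with sterile 6 mm discs loaded with DMSO solutions of the test agents and placed on inoculated agar. Bacteria were pre-grown in Nutrient Broth at 30 °C for 24 h, and plates were incubated at 35 °C for 24 h. Each plate carried a reference antibiotic disc matched to the organism, and a DMSO-only solvent control was run.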

Calf thymus DNA = test: Binding affinity to calf thymus DNA assessed as change in electromagnetic spectrum at 500 uM by UV-vis spectroscopy; type: nucleic-acid assay; conditions: Bos taurus
Outline: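 CT-DNA was prepared in ddH₂O and judged protein-free by an A260/A280 ratio of 1.8:1. UV–visible absorption spectra of the DNA solution were recorded without ligand and with increasing ligand amounts.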

Staphylococcus aureus [6] = test: Antibacterial activity against Staphylococcus aureus ATCC 6538 after 24 hrs by broth micro dilution method; type: functional; conditions: ATCC 6538, 24 h
[7] = tested on: Hanseniaspora guilliermondii; test: Antifungal activity against Hanseniaspora guilliermondii DSM 3432 after 72 hrs by agar disk diffusion assay; type: functional; outline: as §2
A549 [8] = test: Cytotoxicity against human A549 cells assessed as cell viability at 100 uM after 24 hrs by MTT assay; type: functional; conditions: A549, 24 h, read-out: Activity; outline: as §1
A549 [9] = test: Induction of apoptosis in human A549 cells assessed as DNA fragmentation at 100 uM after 24 hrs by DNA fragmentation assay; type: functional, cell-based
Outline: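 10 × 10⁴ cells were seeded in 6-well plates and treated with ligand for 24 h. Cells were then collected and washed in PBS, and DNA was extracted with a kit. Extracts were run on 1.5% agarose alongside a 100 bp marker, an untreated control and DMSO-treated controls, and ladders were visualized under UV.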

[10] = Cytotoxicity against human 23132/87 cells assessed as cell viability at 10 uM after 24 hrs by MTT assay; type: functional; conditions: 23132-87, 24 h, read-out: Activity; outline: as §1
A549 [11] = test: Cytotoxicity against human A549 cells assessed as cell viability at 100 uM after 48 hrs by MTT assay; type: functional; conditions: A549, 48 h, read-out: Activity; outline: as §1
A549 [12] = test: Cytotoxicity against human A549 cells assessed as cell viability at 0.1 uM after 24 hrs by MTT assay; type: functional; conditions: A549, 24 h, read-out: Activity; outline: as §1
Candida albicans [13] = test: Antifungal activity against Candida albicans ATCC 10231 after 72 hrs by agar disk diffusion assay; type: functional; outline: as §2
Debaryomyces hansenii [14] = test: Antifungal activity against Debaryomyces hansenii DSM 70238 after 24 hrs by broth micro dilution method; type: functional; conditions: DSM 70238, 24 h
Outline: (§4)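 Broth microdilution was run in cation-adjusted Mueller Hinton Broth. Compounds were dissolved in DMSO at 2 mg mL^-1 and serially diluted two-fold. Yeast precultures were grown in Malt Extract Broth for 48 h. The final inoculum was about 10⁶ cfu mL^-1, and plates were incubated at 37 °C for 24 h. The MIC was read from this series.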

[15] = Cytotoxicity against human 23132/87 cells assessed as cell viability at 100 uM after 48 hrs by MTT assay; type: functional; conditions: 23132-87, 48 h, read-out: Activity; outline: as §1
Escherichia coli = test: Antibacterial activity against Escherichia coli ATCC 11230 after 24 hrs by agar disk diffusion assay; type: functional; outline: as §3
Candida albicans [16] = test: Antifungal activity against Candida albicans ATCC 10231 after 24 hrs by broth micro dilution method; type: functional; conditions: ATCC 10231, 24 h; outline: as §4
A549 [17] = test: Cytotoxicity against human A549 cells assessed as cell viability at 10 uM after 24 hrs by MTT assay; type: functional; conditions: A549, 24 h, read-out: Activity; outline: as §1
[18] = tested on: Mycolicibacterium smegmatis; test: Antibacterial activity against Mycobacterium smegmatis CCM 2067 after 24 hrs by agar disk diffusion assay; type: functional; outline: as §3
Rhodotorula mucilaginosa [19] = test: Antifungal activity against Rhodotorula rubra DSM 70403 after 24 hrs by broth micro dilution method; type: functional; conditions: DSM 70403, 24 h; outline: as §4
[20] = tested on: Hanseniaspora guilliermondii; test: Antifungal activity against Hanseniaspora guilliermondii DSM 3432 after 24 hrs by broth micro dilution method; type: functional; conditions: DSM 3432, 24 h; outline: as §4
[21] = Cytotoxicity against human 23132/87 cells assessed as cell viability at 0.1 uM after 24 hrs by MTT assay; type: functional; conditions: 23132-87, 24 h, read-out: Activity; outline: as §1
A549 [22] = test: Cytotoxicity against human A549 cells assessed as cell viability at 1 uM after 24 hrs by MTT assay; type: functional; conditions: A549, 24 h, read-out: Activity; outline: as §1
Klebsiella pneumoniae = test: Antibacterial activity against Klebsiella pneumoniae UC57 after 24 hrs by agar disk diffusion assay; type: functional; outline: as §3
Staphylococcus aureus [23] = test: Antibacterial activity against Staphylococcus aureus ATCC 6538 after 24 hrs by agar disk diffusion assay; type: functional; outline: as §3
[24] = tested on: Mycolicibacterium smegmatis; test: Antibacterial activity against Mycobacterium smegmatis CCM 2067 after 24 hrs by broth micro dilution method; type: functional; conditions: CCM 2067, 24 h
A549 [25] = test: Induction of apoptosis in human A549 cells assessed as change in nuclear appearance at 100 uM after 24 hrs by hoechst nuclear staining; type: functional, cell-based
Outline: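 Cells grown in 6-well plates were treated for 24 h, washed three times in PBS and fixed in ice-cold methanol for 10 min. They were stained with Hoechst 33258 for 5 min, destained in double-distilled water for 5 min and examined by fluorescence microscopy. Untreated and DMSO-treated cells served as controls.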

A549 [26] = test: Cytotoxicity against human A549 cells assessed as cell viability at 0.1 uM after 48 hrs by MTT assay; type: functional; conditions: A549, 48 h, read-out: Activity; outline: as §1
Listeria monocytogenes [27] = test: Antibacterial activity against Listeria monocytogenes ATCC 15313 after 24 hrs by agar disk diffusion assay; type: functional; outline: as §3
[28] = Cytotoxicity against human 23132/87 cells assessed as cell viability at 1 uM after 48 hrs by MTT assay; type: functional; conditions: 23132-87, 48 h, read-out: Activity; outline: as §1
Listeria monocytogenes [29] = test: Antibacterial activity against Listeria monocytogenes ATCC 15313 after 24 hrs by broth micro dilution method; type: functional; conditions: ATCC 15313, 24 h
[30] = Cytotoxicity against human 23132/87 cells assessed as cell viability at 0.1 uM after 48 hrs by MTT assay; type: functional; conditions: 23132-87, 48 h, read-out: Activity; outline: as §1
Kluyveromyces marxianus = test: Antifungal activity against Kluyveromyces fragilis NRRL 2415 after 24 hrs by broth micro dilution method; type: functional; conditions: NRRL 2415, 24 h; outline: as §4

| MIC (Micrococcus luteus [4]) | Activity (Calf thymus DNA) | MIC (Staphylococcus aureus [6]) | MIC (Debaryomyces hansenii [14]) | MIC (Candida albicans [16]) | SMILES | viability at 1 µM (A549 [1]) | inhibition zone (IZ) (Rhodotorula mucilaginosa [2]) | inhibition zone (IZ) (Debaryomyces hansenii [3]) | inhibition zone (IZ) (Micrococcus luteus [5]) | inhibition zone (IZ) [7] | viability at 100 µM (A549 [8]) | Activity (A549 [9]) | viability at 10 µM [10] | viability at 100 µM (A549 [11]) | viability at 0.1 µM (A549 [12]) | inhibition zone (IZ) (Candida albicans [13]) | viability at 100 µM [15] | inhibition zone (IZ) (Escherichia coli) | viability at 10 µM (A549 [17]) | inhibition zone (IZ) [18] | also measured |
| --- | --- | --- | --- | --- | --- | --- | --- | --- | --- | --- | --- | --- | --- | --- | --- | --- | --- | --- | --- | --- | --- |
| 12.5 µg/mL (≈ 20.7 µM) | inactive | 12.5 µg/mL (≈ 20.7 µM) | 3.12 µg/mL (≈ 5.19 µM) | 6.25 µg/mL (≈ 10.4 µM) | O=C1CSCC(=O)Nc2nc(nc(-c3ccccc3)n2)NC(=O)CSCC(=O)Nc2nc(nc(-c3ccccc3)n2)N1 | > 86% | 17 mm | 18 mm | 14 mm | 20 mm | > 86% | inactive | > 86% | > 86% | > 86% | 16 mm | > 86% | 10 mm | > 86% | 10 mm | MIC (Rhodotorula mucilaginosa [19]): 6.25 µg/mL (≈ 10.4 µM); MIC [20]: 1.56 µg/mL (≈ 2.59 µM); viability at 0.1 µM [21]: > 86%; viability at 1 µM (A549 [22]): > 86%; inhibition zone (IZ) (Klebsiella pneumoniae): 13 mm; inhibition zone (IZ) (Staphylococcus aureus [23]): 12 mm; MIC [24]: 25 µg/mL (≈ 41.5 µM); Activity (A549 [25]): inactive; viability at 0.1 µM (A549 [26]): > 86%; inhibition zone (IZ) (Listeria monocytogenes [27]): 10 mm; viability at 1 µM [28]: > 86%; MIC (Listeria monocytogenes [29]): 25 µg/mL (≈ 41.5 µM); viability at 0.1 µM [30]: > 86%; MIC (Kluyveromyces marxianus): 6.25 µg/mL (≈ 10.4 µM) |
| 12.5 µg/mL (≈ 19 µM) | inactive | 25 µg/mL (≈ 37.9 µM) | 3.12 µg/mL (≈ 4.74 µM) | 3.12 µg/mL (≈ 4.74 µM) | O=C1CCSCCC(=O)Nc2nc(nc(-c3ccccc3)n2)NC(=O)CCSCCC(=O)Nc2nc(nc(-c3ccccc3)n2)N1 | > 86% | 16 mm | 18 mm | 12 mm | 19 mm | > 86% | inactive | > 86% | > 86% | > 86% | 19 mm | > 86% | 10 mm | > 86% | 9 mm | MIC (Rhodotorula mucilaginosa [19]): 6.25 µg/mL (≈ 9.49 µM); MIC [20]: 1.56 µg/mL (≈ 2.37 µM); viability at 0.1 µM [21]: > 86%; viability at 1 µM (A549 [22]): > 86%; inhibition zone (IZ) (Klebsiella pneumoniae): 13 mm; inhibition zone (IZ) (Staphylococcus aureus [23]): 10 mm; MIC [24]: 50 µg/mL (≈ 75.9 µM); Activity (A549 [25]): inactive; viability at 0.1 µM (A549 [26]): > 86%; inhibition zone (IZ) (Listeria monocytogenes [27]): 10 mm; viability at 1 µM [28]: > 86%; MIC (Listeria monocytogenes [29]): 25 µg/mL (≈ 37.9 µM); viability at 0.1 µM [30]: > 86%; MIC (Kluyveromyces marxianus): 6.25 µg/mL (≈ 9.49 µM) |
